# Legend:
# Assay type in all cases: functional
# Rattus norvegicus [1] = assay: Antiinflammatory activity against D-adjuvant arthritis in injected rat paw at the dose of 50 mg/kg by oral administration
# Rattus norvegicus [2] = assay: Antiinflammatory activity against carrageenan induced rat paw edema (CPE), dosed orally
# In short: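 Male Sprague–Dawley rats (150 ± 10 g), five per group. Compound or vehicle given orally in 0.5% methylcellulose 1 h before subplantar injection of 0.1 mL 1% carrageenan in saline into the right hind paw. Paw volume measured by mercury displacement before dosing and 3 h after carrageenan; the difference is the edema volume. ANOVA with Dunnett's t test.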
# Rattus norvegicus [3] = organism: Rattus norvegicus; assay: Antiinflammatory activity in D-adjuvant induced arthritis in rat measured by the change in body weight; parameters: concentration or dose not given beside the values
# Rattus norvegicus [4] = assay: Antiinflammatory activity against D-adjuvant arthritis in uninjected rat paw at the dose of 50 mg/kg by oral administration
# In short: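 Rat developing adjuvant arthritis screen with oral dosing on a prophylactic protocol. Percent change in body weight versus untreated animals was recorded as a preliminary toxicity sign. Significance was assessed against controls by two-tailed Student's t test, p < 0.05.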
SMILES,inhibition in vivo at 50 mg/kg (Rattus norvegicus [1]) [%],Inhibition (Rattus norvegicus [2]) [%],Activity (Rattus norvegicus [3]) [%],inhibition in vivo at 50 mg/kg (Rattus norvegicus [4]) [%]
CCN(CC)CC(=O)Nc1nc2c(Cl)c3nc(NC(=O)CN(CC)CC)sc3c(-c3ccccc3)c2s1,13,35,-6,7
O=C(CNC1CCCC1)Nc1nc2cc3nc(NC(=O)CNC4CCCC4)sc3cc2s1,43,13,10,70
CCN(CC)CC(=O)Nc1nc2cc3nc(NC(=O)CN(CC)CC)sc3c([N+](=O)[O-])c2s1,11,23,-16,12
CC1CCCCN1CC(=O)Nc1nc2cc3nc(NC(=O)CN4CCCCC4C)sc3cc2s1 (stereo not drawn),41,0,6,82
O=C(CN1CCN(c2ccccc2)CC1)Nc1nc2cc3nc(NC(=O)CN4CCN(c5ccccc5)CC4)sc3cc2s1,40,0,1,56
CCN(CC)CC(=O)Nc1nc2c(ccc3nc(NC(=O)CN(CC)CC)sc32)s1.Cl.Cl,2,0,-20,36
CCN(CC)CC(=O)Nc1nc2c(s1)c(OC)c(Cl)c1nc(NC(=O)CN(CC)CC)sc12,38,17,-11,8
CCOC(=O)c1c2nc(NC(=O)CN(CC)CC)sc2cc2sc(NC(=O)CN(CC)CC)nc12,7,32,-9,0
CCN(CC)CC(=O)N(CC)c1nc2cc3nc(N(CC)C(=O)CN(CC)CC)sc3c(Br)c2s1,0,16,-16,0
CCN(CC)CC(=O)Nc1nc2c(C)c3nc(NC(=O)CN(CC)CC)sc3c(Cl)c2s1,42,18,-37,16
CCOC(=O)c1c2sc(N)nc2cc2nc(N)sc12,23,2,-14,0
O=C(CN1CCN(CCO)CC1)Nc1nc2cc3nc(NC(=O)CN4CCN(CCO)CC4)sc3cc2s1,16,24,0,72
CC(C)N(CC(=O)Nc1nc2cc3nc(NC(=O)CN(C(C)C)C(C)C)sc3cc2s1)C(C)C,0,0,-5,0
O=C(CNC1CCCCC1)Nc1nc2cc3nc(NC(=O)CNC4CCCCC4)sc3cc2s1,3,20,8,59
O=C(CN1CCC(N2CCCCC2)CC1)Nc1nc2cc3nc(NC(=O)CN4CCC(N5CCCCC5)CC4)sc3cc2s1,46,0,-3,38
CCOC(=O)c1c2sc(NC(=O)CN(CC)CC)nc2c(C)c2nc(NC(=O)CN(CC)CC)sc12,15,35,-12,50
O=C(CN1CCCCC1CCO)Nc1nc2cc3nc(NC(=O)CN4CCCCC4CCO)sc3cc2s1 (stereo not drawn),4,30,-9,5
CCOC(=O)CN1CCN(CC(=O)Nc2nc3cc4nc(NC(=O)CN5CCN(CC(=O)OCC)CC5)sc4cc3s2)CC1,0,14,-11,0

SMILES,inhibition in vivo at 50 mg/kg (Rattus norvegicus [1]) [%],Inhibition (Rattus norvegicus [2]) [%],Activity (Rattus norvegicus [3]) [%],inhibition in vivo at 50 mg/kg (Rattus norvegicus [4]) [%]
CCN(CC)CC(=O)Nc1nc2cc3nc(NC(=O)CN(CC)CC)sc3c(Cl)c2s1,94,8,-46,100
CC1CCC(NCC(=O)Nc2nc3cc4nc(NC(=O)CNC5CCC(C)C5)sc4cc3s2)C1 (stereo not drawn),11,11,-7,30
CCNC(=O)Nc1nc2cc3nc(NC(=O)NCC)sc3cc2s1,0,6,-1,15
O=C(CN1CCN(c2ccc(Cl)cc2)CC1)Nc1nc2cc3nc(NC(=O)CN4CCN(c5ccc(Cl)cc5)CC4)sc3cc2s1,21,12,,41
COc1cc2nc(N)sc2c2nc(N)sc12,34,43,-29,35
CCN(CC)CC(=O)Nc1nc2cc3nc(NC(=O)CN(CC)CC)sc3c(OC)c2s1,19,17,10,0
O=C(CN1CCSC1)Nc1nc2cc3nc(NC(=O)CN4CCSC4)sc3cc2s1,26,11,11,27
CN(CC(=O)Nc1nc2cc3nc(NC(=O)CN(C)C4CCCCCCC4)sc3cc2s1)C1CCCCCCC1,22,0,-3,29
CCN(CC)CC(=O)Nc1nc2cc3nc(NC(=O)CN(CC)CC)sc3c(Br)c2s1,80,0,-45,100
CCN(CC)CC(=O)Nc1nc2cc3nc(NC(=O)CN(CC)CC)sc3c(N)c2s1,26,53,-35,38
CCN(CC)CC(=O)Nc1nc2cc3nc(N)sc3cc2s1,34,13,-20,61
CC1CCCC1NCC(=O)Nc1nc2cc3nc(NC(=O)CNC4CCCC4C)sc3cc2s1 (stereo not drawn),0,36,-22,0
O=C(CNC1CC1)Nc1nc2cc3nc(NC(=O)CNC4CC4)sc3cc2s1,0,18,14,16
CCOCCN(CCOCC)CC(=O)Nc1nc2cc3nc(NC(=O)CN(CCOCC)CCOCC)sc3cc2s1,16,0,0,21
O=C(CNC1CCCCCC1)Nc1nc2cc3nc(NC(=O)CNC4CCCCCC4)sc3cc2s1,6,0,1,59
CCN(CC)CC(=O)Nc1nc2cc3nc(NC(=O)CN4CCCCC4)sc3cc2s1,50,20,-14,58
O=C(CN1CCCCCC1)Nc1nc2cc3nc(NC(=O)CN4CCCCCC4)sc3cc2s1,26,0,,27

# From ChEMBL document CHEMBL1125290, “Bis basic substituted diaminobenzobisthiazoles as potential antiarthritic agents” (1992)
